Dynein cargo inh – blocks dynein driven cargo transport along microtubules; 3617.4 mouse cells, GR-EGFP nuclear translocation imaging; test concentration mostly 20 µM; stimulated with dexamethasone, 1 µM; stronger effect = lower value; z-score, hits read low; hit rate 0.47% among 220,000;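 active = plate z-score of nuclear minus cytoplasmic receptor signal below a set negative limit, without overly bright fluorescence or cell loss, cut at about -3.5 in these data, passing the limit was not always enough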;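 note: z-score of nuclear minus cytoplasmic ring GR-EGFP intensity difference per well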
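Buffer or medium: tetracycline-free induction medium containing charcoal-stripped FBS / Reagent: dexamethasone agonist, 1.0 µM final, for 30 min / Technique: automated 10x imaging of fixed Hoechst-stained cells / Times: induction 48 h, compound 1 h, agonist 30 min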
UPR CHOP act – activators of apoptotic arm of unfolded protein response (CHOP); CHO-CHOP luciferase reporter, UPR activation, luminescence; percent of tunicamycin response over DMSO baseline; AID 449763; hit rate 0.34% among 330,000; activation, % at 10 µM;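 active = at 10 µM dose, activation of 40% or more, normalized to positive control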;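 note: 100% = tunicamycin at 10 µg/mL and 0% = DMSO alone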
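Assay system: CHO cells with stable CHOP pathway luciferase reporter; Buffer or medium: F12 plus 10% serum; Times: 16-18 h cell attachment, then 6 h compound exposure, 37 °C; Signal: luciferase luminescence; Read-out basis: percent activation relative to tunicamycin control; Control set: tunicamycin high control, DMSO low control.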
T cruzi inh – T. cruzi replication inhibition; T. cruzi beta-gal in NIH3T3, luminescence, 90 h; AID 1885; inhibition, % (test concentration not listed); hit rate 1.4% among 300,000;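 active = mean inhibition across valid replicates above about 55%, limit read from the data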;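 note: signal also drops with host cell toxicity which is not excluded here; 0% = plate median of DMSO wells and 100% = zero luminescence signal; higher percent means less beta-gal luminescence so fewer parasites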
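Assay system: NIH/3T3 fibroblasts plus reporter T. cruzi. Amount: NIH/3T3 cells, 5,000 per well. Buffer or medium: DMEM, 2% fetal bovine serum. Doses: compound pinned at 50 nL/well, DMSO. Schedule: ≥90 h infection period, 3 h prior cell attachment. Signal: luminescent β-galactosidase signal after 60 min lysis. Read-out: parasite load inhibition, %.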
UPR XBP1 act – activators of adaptive arm of unfolded protein response (XBP1). activation, % at 20 µM. CHO-XBP1 luciferase reporter, IRE1-XBP1 UPR activation, luminescence; percent of tunicamycin response, DMSO as zero. hit rate 0.33% among 330,000. AID 463104;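 active = versus positive control, 20 µM dose yields 30% or more activation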;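 note: 100% = tunicamycin at 10 µg/mL and 0% = DMSO only wells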
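incubation = overnight seeding at 37 °C, 6 h compound treatment at 37 °C | assay system = CHO-XBP1 cells stably carrying IRE1-XBP1-driven luciferase reporter | input = 1000 cells per well | detection = luciferase luminescence | dosing = single point, 20 µM final compound, 1% DMSO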
CHOP inh – inhibitors of CHOP induction in ER stress response | CHO-K1 CHOP-promoter luciferase, tunicamycin-induced, 15-18 h | inhibition, % at 10 µM | hit rate 3.8% among 220,000 | AID 2732;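 active = compounds that reduced the stress-induced luciferase reporter signal by more than about 70% of percent inhibition, limit read from the data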;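 note: 0% = tunicamycin plus vehicle and 100% = wells without tunicamycin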
Lmaj promast – inhibitors of Leishmania major promastigote growth; inhibition, % at 10 µM; Leishmania major promastigotes, resazurin fluorescence viability; hit rate 9% among 200,000; in the data active = inhibition above about 50%;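 note: promastigotes grown with compound for 44 hours at 28 °C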
The depositor's hits bear a star; · = no result given. The full list was thinned out, with hits kept by preference.

SMILES	Dynein cargo inh	UPR CHOP act	T cruzi inh	UPR XBP1 act	CHOP inh	Lmaj promast
Oc1c(CN2CCN(c3ccccn3)CC2)cc(Cl)c2cccnc12	-0.18	-10	75*	11	·	100*
COC(=O)/C=C1\SC(=NC(=O)c2ccc(-c3ccccc3)cc2)NC1=O	·	2	·	-4	·	·
CCN(CC)CCN(Cc1cc2cc(C)c(C)cc2[nH]c1=O)C(=S)NCc1ccco1	-0.9	0	47	-1	33	60*
O=C(Cn1c2c(c(-c3ccccc3Cl)cc1=O)CCC2)NCCCN1CCOCC1	0.38	1	18	-1	6	·
CCCCc1ccc(/C(C)=N/Nc2cc(N3CCOCC3)nc(C)n2)cc1	·	2	62*	0	·	·
O=S(=O)(Nc1ccc(O)c(Sc2nc3ccccc3s2)c1)c1ccc(F)cc1	0.68	-2	8	-7	18	35
COc1ccc(NC(=S)N2CCCN(Cc3cc(C)ccc3C)C2)cc1	-0.39	-1	33	-3	3	55*
O=C(COc1cccnc1[N+](=O)[O-])Nc1ccc(Cl)c(S(=O)(=O)N2CCOCC2)c1	-0.88	0	3	-3	9	·
COc1ccccc1C(=O)NCC(=O)N1CCN(c2ncccn2)CC1	·	-1	·	-1	·	·
Cc1ccc2nc(-c3ccc(NS(=O)(=O)c4ccccc4)cc3)sc2c1	-0.11	1	45	-3	19	47
CCCCc1nc2sc3c(=O)n(N)cnc3c2c2c1CCC2	-0.82	1	24	3	58	0
O=Cc1cc2ccccc2nc1SCCCF	-0.4	-2	-11	7	43	58*
Cc1ccc(-c2nnn(CC(=O)N3CCCc4ccccc43)n2)cc1	0.9	0	18	-1	84*	-3
N#CCc1ccc(NC(=O)/C=C/c2ccc([N+](=O)[O-])o2)cc1	-0.76	·	42	·	-36	101*
Cc1cccn2cc(-c3ccc(S(=O)(=O)N4CCOCC4)cc3)nc12	1.4	-1	9	1	71*	12
N=C(N)SCc1nc2ccccc2c(=O)n1-c1ccccc1Cl	-0.78	-2	-3	7	-6	26
Cc1cc(CSc2ccccc2)ccc1NC(=O)c1ccc(Br)cc1	0.63	1	20	4	96*	8
Cc1cc(OC(=O)c2cccs2)ccc1C(C)C	0.91	4	18	2	87*	-1
CCN1C(=NCCc2cccs2)N[C@@H](c2cccs2)C(C(=O)OC)=C1C	·	0	11	-1	·	·
CCOC(=O)c1c(-c2ccc(C)o2)csc1NC(=O)CSc1nnc(C)s1	-1.4	0	27	2	27	2
COc1ccc(-c2noc(CCC(=O)NCc3cc(Br)ccc3OC)n2)cc1	-1.7	4	6	-2	45	-1
Cc1nn(-c2ccc(F)cc2)c(Cl)c1/C=N/NC(=O)c1cccc(S(=O)(=O)N2CCCC2)c1	-0.49	7	-7	21	-11	55*
O=C(COc1ccc(S(=O)(=O)NC2CCCCC2)cc1)N1CCN(c2cccc(Cl)c2)CC1	-0.17	5	3	0	79*	36
CCCNC(=O)Cc1c(C)oc2ccccc12	-0.95	-2	-9	-1	-6	·
Cc1cc(-n2c(C)cc(C(=O)CSc3nc(N)cc(=O)[nH]3)c2C)no1	-0.12	0	-8	-2	12	·
SMILES	Dynein cargo inh	UPR CHOP act	T cruzi inh	UPR XBP1 act	CHOP inh	Lmaj promast
O=C(NC(=S)Nc1cccnc1Cl)c1ccc(F)cc1	·	3	-25	8	·	·
COCCn1c(SCC(=O)NN2C(=O)NC(C)(c3ccccc3)C2=O)nnc1-c1ccncc1 (stereo unspecified)	·	0	·	-1	·	·
O=C(COc1cccnc1[N+](=O)[O-])N1N=C(c2ccc(Cl)cc2)CC1c1ccco1 (stereo unspecified)	-0.13	-2	56*	-2	2	12
Cc1cc(N(C)C)ccc1N=Nc1ccc2ncccc2c1	0.78	-1	4	-1	1	·
COCCCNCCOc1ccccc1-c1ccccc1	3.1	1	-14	-2	18	47
COC(=O)C1=C(N)Oc2cc(C)n(CCc3ccccc3)c(=O)c2C1c1cccnc1 (stereo unspecified)	1.7	6	46	0	32	98*
FC(F)(F)c1ccc(Cl)c(N/N=C/c2ccc(N3CCOCC3)s2)c1	0.44	-1	25	-3	8	98*
COc1ccc(C2/C=C\CN3CCC[C@H]3C(=O)N2Cc2ccc(F)cc2)cc1 (stereo partly specified)	·	2	·	0	·	·
CC(=O)CSc1nnc(-c2ccc3c(c2)OCO3)o1	-1.1	-3	-10	-1	-16	-7
CCN(CC)S(=O)(=O)c1ccc(Cl)c(C(=O)NCc2ccccc2Cl)c1	-0.26	-2	3	-4	1	99*
Cc1ccc(OCCC(=O)OCC(=O)Nc2ccc(Cl)cn2)cc1	-0.49	1	-7	-2	74*	-1
C=CC(=O)NCCCc1cc(C(C)(C)C)c(O)c(C(C)(C)C)c1	-1.1	1	18	1	13	23
Cc1ccc(C(=O)NC2CC3CCC(C2)N3Cc2ccco2)cc1 (stereo unspecified)	-0.92	-1	8	1	14	57*
COc1cccc(/C=N\NC(=O)C2C(=O)NCC2c2ccccc2)c1O (stereo unspecified)	-0.46	-1	-10	-8	50	96*
O=C(C1=C[C@H](C2CCCCC2)C[C@H](OCCCCO)O1)N1CCN(Cc2ccc3c(c2)OCO3)CC1	-1.2	2	56*	-1	12	97*
CN1CCN(c2ccccc2NC(=O)c2cc3ccccc3o2)CC1	0.036	2	-1	-2	-15	68*
O=C(N/N=C/c1ccc[nH]1)c1sc2ccccc2c1Cl	1.8	4	69*	3	9	99*
CN(CC(=O)Nc1cccc(S(=O)(=O)NC2=NCCC2)c1)Cc1cccc(F)c1	·	-1	·	-3	·	·
O=C(CSc1ccc2c(c1)OCCO2)Nc1ccc(Br)cc1	-0.88	-2	2	0	23	67*
O=C(N/N=C/c1ccc(Cl)cc1Cl)Nc1ccccc1	-0.69	4	8	3	59	-4
O=C(NC1CCS(=O)(=O)C1)c1cccc(Cl)c1 (stereo unspecified)	·	1	-6	-1	·	·
Cc1ccc(C(=O)Nc2ccc(S(=O)(=O)NC3=NCCCCC3)cc2)cc1S(=O)(=O)N1CCOCC1	·	1	·	-3	·	·
Cn1c(NCc2ccccc2)nc2c1c(=O)n(Cc1ccc(Br)cc1)c(=O)n2C	-0.86	1	-2	-6	72*	10
CCN(CC)c1ccc(C(=O)NNC(=O)CNC(=O)c2ccco2)cc1	·	1	·	-1	·	·
Nc1c(C(=O)NC2CCCC2)c2nc3ccccc3nc2n1N	-0.6	2	9	0	74*	11
